Bioassay records: PubChem BioAssay, several laboratories
KCC2 mod: modulates chloride dependent transport by human KCC2; Q9H2X9; KCC2 cells, thallium flux FluoZin-2 fluorescence; B-score of Tl+ flux slope (higher = more flux/activation; lower = inhibition) at 10 µM; hit rate 2.2% among 190,000; AID 1456;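 active = thallium flux slope and its plate-corrected score both differing from the plate sample mean at a set confidence after two filtering rounds, in either direction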;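 note: slope of fluorescence scaled to starting intensity during 10 to 20 s after thallium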
KCNK3 block: human KCNK3 channel inhibition, primary screen. B-score at 10 µM. hit rate 0.84% among 340,000. CHO-KCNK3 thallium flux, FluxOR fluorescence; hits give low values. O14649;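 active = B-score under library mean minus 4 SD, starting fluorescence ratio at most library mean plus 5 SD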;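 note: more negative B-score means stronger inhibition of thallium flux through KCNK3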
KCNQ1 pot: human KCNQ1 channel potentiation or activation; P51787; CHO-K1 KCNQ1, thallium flux FluxOR fluorescence; hits give high values; B-score at 10 µM; hit rate 0.35% among 310,000; AID 2648;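 active = fluorescence ratio B-score, a plate-corrected score, at least three library SD, with initial intensity B-score within 5 SD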
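Medium – assay buffer, equal DMSO in all wells · Material – CHO-K1 cell line with stable KCNQ1 potassium channel expression · Signal – kinetic FluxOR thallium fluorescence, 10-s 1-Hz baseline, 110-s post-stimulus read · Compound – single concentration per compound, DMSO matched to controls · Schedule – 37 °C overnight plating, 90-min dark dye load, 20-min compound pretreatment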
hERG protect: compounds protecting human hERG from proarrhythmic drug block; hit rate 0.51% among 310,000; activation (rescue from dofetilide block), less the hit threshold, % at 10 µM; CHO-hERG, FluxOR thallium flux, dofetilide IC70 present; Q12809; AID 1511;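 active = activation above the mean of controls blocked by dofetilide plus 5 SD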;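 note: thallium influx through hERG after potassium depolarization seen as dye fluorescence rise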
KCNK9 inh: human KCNK9 channel inhibition; HEK293 KCNK9, FluxOR thallium flux fluorescence; hits give low values; B-score at 10 µM; hit rate 1.2% among 310,000;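 active = ratio B-score over 3 SD below the library mean, with starting fluorescence within 5 SD of its mean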;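 note: negative B-score means less thallium flux so channel inhibition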
KCNQ1 inh: blocks the human KCNQ1 potassium channel; hit rate 1.3% among 310,000; B-score at 10 µM; CHO-K1 KCNQ1, FluxOR thallium flux fluorescence; hits give high values; P51787;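 active = compounds whose thallium flux B-score, printed positive for inhibition, exceeds three library SD while starting fluorescence stays within three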;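 note: channel opened by potassium depolarization with thallium stimulus after 20 min compound exposure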
KCNK9 inh conf: human KCNK9 inhibitor confirmation; hit rate 43% among 4,900; shares compounds with KCNK9 inh; AID 492992; HEK293 KCNK9 cells, FluxOR thallium flux fluorescence; inhibition, % at 10 µM;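 active = thallium signal inhibited by more than 5 SD of the compound-free buffer control wells, on both duplicate plates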;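 note: 0% = assay buffer control wells without compound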
Kir2-1 spec: selectivity of KCNK9 modulators against mouse Kir2.1. hit rate 4% among 4,900. AID 492993. shares compounds with KCNK9 inh. Kir2.1 cells, FluxOR thallium flux fluorescence. inhibition, % at 10 µM;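 active = thallium signal drop more than 5 SD beyond the mean of the no-compound control wells, seen in both duplicate plates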;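 note: signal is fluorescence rise after thallium addition divided by baseline fluorescence; plate controls were assay buffer only for no effect and full block by chlorpromazine control for full effect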
Target sequence (P35561 whole entry, looked up): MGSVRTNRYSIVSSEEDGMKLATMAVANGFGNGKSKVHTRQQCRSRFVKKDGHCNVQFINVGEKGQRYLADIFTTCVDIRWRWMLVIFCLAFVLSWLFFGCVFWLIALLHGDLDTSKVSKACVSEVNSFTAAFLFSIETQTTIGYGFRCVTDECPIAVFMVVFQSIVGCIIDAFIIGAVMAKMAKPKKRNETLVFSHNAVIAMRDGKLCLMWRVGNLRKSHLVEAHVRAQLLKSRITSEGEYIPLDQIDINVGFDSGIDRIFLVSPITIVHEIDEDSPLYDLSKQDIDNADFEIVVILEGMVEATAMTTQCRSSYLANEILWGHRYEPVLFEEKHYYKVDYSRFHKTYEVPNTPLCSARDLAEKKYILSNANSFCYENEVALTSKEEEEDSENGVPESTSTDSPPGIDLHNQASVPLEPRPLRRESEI
HEK293 Tl ctr: non-induced cell nonspecific activity of KCNK9 modulators | shares compounds with KCNK9 inh | non-induced KCNK9-HEK293, FluxOR thallium flux | inhibition, % at 10 µM | hit rate 40% among 4,900;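 active = thallium signal drop beyond 5 SD of the untreated control mean, on both duplicate plates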;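 note: plate controls were buffer only IC0 wells for no effect and SID17386958 at its maximal inhibitory level for full effect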
KCNK3 confirm: confirmation of human KCNK3 two-pore domain potassium channel inhibitors; shares compounds with KCNK3 block; CHO-KCNK3 thallium flux, FluxOR fluorescence; 0% buffer, 100% carvedilol maximal block; ratio percent of control, % at 10 µM; hit rate 99% among 2,400; AID 651638;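 active = ratio percent of control, averaged over triplicates, above buffer control mean plus 5 SD, cut at about 64% in these data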;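 note: ratio is the fluorescence rise from min to max over baseline after thallium stimulus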
KCNK3 uninduced: activity in cells without induced KCNK3 expression; shares compounds with KCNK3 block; non-induced KCNK3 parental cells, FluxOR thallium flux; hits give low values; thallium flux ratio (lower = more inhibition) at 10 µM; hit rate 40% among 2,400;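 active = thallium flux ratio, averaged over three wells, more than 5 SD below the buffer control mean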;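 note: host cells are CHO cells without KCNK3 induction; ratio is peak minus trough fluorescence over baseline then normalized to buffer controls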
Numbers without * were called inactive; i = inactive; nt = no result shown. Only some compounds are listed: those with a hit (about 4.1% of all), similar ones and a draw of the others.

SMILES	KCC2 mod	KCNK3 block	KCNQ1 pot	hERG protect	KCNK9 inh	KCNQ1 inh	KCNK9 inh conf	Kir2-1 spec	HEK293 Tl ctr	KCNK3 confirm	KCNK3 uninduced
CCOC(CCn1c(SCc2ccc([N+](=O)[O-])cc2)nc2ccccc2c1=O)OCC	0.017	i	i	-6	-15*	i	74%*	i	38%*	117*	i
O=C(Nc1cccc(-c2cn3cccnc3n2)c1)c1ccc(Br)o1	-0.043	-9.6*	i	-13	-8.7*	i	40%*	i	i	95*	i
C=CCn1c(SCC(=O)Nc2ccccc2)nc2scc(-c3cccs3)c2c1=O	0.0089	-9.5*	i	-5	-11*	i	35%*	i	34%*	114*	i
CCOc1cc(/C=N/Nc2nc3ccccc3[nH]2)cc(Br)c1OCC(=O)N(C)C	-1.3	i	i	-3	-11*	i	58%*	i	i	nt	nt
O=C(Nc1ccccc1F)C(=O)Nc1cccc2ccccc12	nt	i	i	-2	i	i	nt	nt	nt	nt	nt
O=C1[C@@H]2[C@@H]3C[C@@H]([C@H]4ON=C(c5ccc(Cl)cc5Cl)[C@@H]34)[C@@H]2C(=O)N1C1CCCCC1	0	i	i	-8	i	i	i	i	i	nt	nt
c1ccc(CSc2nnc(-c3sccc3-n3cccc3)o2)cc1	-0.19	i	i	-10	-8.3*	i	i	i	35%*	nt	nt
COCC(=O)N1CCN(c2nc3ccccc3o2)CC1	0.077	i	i	-8	i	i	nt	nt	nt	nt	nt
COc1ccc(/C=N\NC(=O)c2sccc2C)cc1Cn1nc(C)cc1C	nt	-8.8*	i	-15	-8.2*	i	i	i	i	88*	i
Cc1nnc(SCC(=O)Nc2sc3c(c2C(=O)c2ccccc2)CCCC3)s1	-1	i	i	-8	i	i	i	i	i	nt	nt
CC(CCc1ccco1)NC(=O)c1cc2c(-c3ccccc3F)nn(C)c2s1 (stereo not drawn)	nt	-13*	i	-10	-8.4*	i	28%*	i	i	120*	0.14*
COc1ccc(-n2c(NNC(C)=O)nc3sc4c(c3c2=O)CCCC4)cc1	nt	i	i	-8	i	i	nt	nt	nt	nt	nt
Cc1ccccc1OCC(=O)NCCC1=CCCCC1	0.077	i	i	-6	i	i	nt	nt	nt	nt	nt
NC(N)=N/N=C/c1ccc(OCc2ccccc2)cc1	nt	i	i	-28	i	i	nt	nt	nt	nt	nt
COc1ccc(CCCc2nnc(SCC(=O)Nc3cc(C)ccc3C)o2)cc1	0.34	i	i	1	i	i	i	i	i	nt	nt
Cc1c(C(=O)c2ccc(Cl)c(Cl)c2)cnc2cc3c(cc12)OCO3	-0.1	-11*	i	-6	-9.9*	i	73%*	i	44%*	100*	i
Clc1ccc(OCc2nnc(SCc3nnc(-c4ccccc4)o3)o2)c(Cl)c1	nt	i	i	-9	i	i	nt	nt	nt	nt	nt
Cc1cccc(C)c1NC(=O)c1ccc(-c2ccc(Cl)cc2Cl)o1	0.12	-9*	i	-8	-16*	7*	51%*	i	38%*	130*	0.14*
O=S(Cc1cc(Oc2ccccc2)nc(-c2ccccc2)n1)c1ccccc1 (stereo not drawn)	nt	-10*	i	-11	-18*	i	70%*	i	37%*	115*	i
Cc1ccc(O)c(-c2cc(C(=O)NCc3ccncc3)[nH]n2)c1	nt	-9.2*	i	-4	-11*	i	55%*	i	30%*	107*	i
COc1ccc(NC(=O)NCCCN2CCCC2=O)cc1	0.31	i	i	1	i	i	nt	nt	nt	nt	nt
COCCCNC(=O)Cn1nc(-c2ccccc2OC)ccc1=O	0.68	i	i	-8	i	i	nt	nt	nt	nt	nt
COc1ccc(C(=O)/C=C/c2ccc(OC)c(COc3ccc(F)cc3)c2)cc1	nt	-10*	i	-5	-13*	i	66%*	i	33%*	129*	0.15*
COc1ccc(Cl)cc1Nc1nc(-c2sc(NC(=O)CC(C)C)nc2C)cs1	0.071	i	i	-7	-13*	i	41%*	i	34%*	nt	nt
NC(=O)N=Nc1c(O)[nH]c2ccc([N+](=O)[O-])cc12	0.031	i	i	-13	i	i	nt	nt	nt	nt	nt
SMILES	KCC2 mod	KCNK3 block	KCNQ1 pot	hERG protect	KCNK9 inh	KCNQ1 inh	KCNK9 inh conf	Kir2-1 spec	HEK293 Tl ctr	KCNK3 confirm	KCNK3 uninduced
CCOc1cccc(C(=O)NC(=S)Nc2cccnc2)c1	1.1	i	i	0	i	i	nt	nt	nt	nt	nt
Oc1ccc2ccccc2c1CN1CCN(C/C=C/c2ccccc2)CC1	nt	i	i	-9	i	i	i	i	i	nt	nt
COC(=O)c1ccccc1NC(=O)N1CCc2ccc(NC(=O)c3ccccn3)cc2C1	nt	i	i	-8	-8.3*	i	42%*	i	26%*	134*	0.16*
O=C(O)c1ccc(N=Nc2c(O)[nH]c3ccccc23)cc1	-1.3	i	i	-17	i	i	nt	nt	nt	nt	nt
CC(NC(=S)NC(=O)c1ccccc1)c1ccccc1 (stereo not drawn)	nt	i	i	-5	i	i	i	i	i	nt	nt
O=C(COC(=O)CCc1nc2ccccc2c(=O)[nH]1)Nc1ccc(OC(F)(F)F)cc1	nt	i	nt	nt	nt	nt	nt	nt	nt	nt	nt
O=C(Nc1nc2c(s1)CCCC2)c1nn(Cc2ccccc2)c(=O)c2ccccc12	-0.39	-9*	i	-7	-14*	i	72%*	i	i	101*	i
COc1cc(C)ccc1OCCOc1c(Cl)cc(Cl)cc1Cl	nt	i	i	-12	i	i	nt	nt	nt	nt	nt
O=C(CCCSc1nnnn1-c1cccc2ccccc12)c1ccc(F)cc1	-1.3	-9.6*	i	-15	-8.2*	i	i	34%*	i	102*	i
